ChEMBL document CHEMBL2040828 (J Med Chem, 2012)
Calls of active or inactive are those of the source. The rule behind the calls is not given here.

Assays:
Hepatitis C virus = assay: Antiviral activity against HCV by cell based replicon assay; type: functional, organism-based, Hepacivirus hominis
[1] = Irreversible inhibition of hepatitis C virus NS5B polymerase; set-up: species or system Hepacivirus hominis
[2] = AUC in rat at 10 mg/kg, po; type: ADME, organism-based; set-up: dose 10 mg/kg, route oral; conditions: plasma
Summary of the method: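 Single-dose pharmacokinetics: rats were dosed at 10 mg/kg, and monkeys and dogs at 3 mg/kg. Oral AUC, clearance, half-life and bioavailability were determined. All doses were given in 0.4% MC vehicle.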

Hepacivirus hominis = assay: Binding affinity to hepatitis C virus NS5B polymerase assessed as covalent bonding with cysteine-366 residue by mass spectroscopy analysis

SMILES | EC50 (Hepatitis C virus) [nM] | IC50 [1] [nM] | AUC [2] [µM·h] | Activity (Hepacivirus hominis)
Cc1ccc2c(c1)c(-c1ccc[nH]c1=O)c(C(=O)NS(=O)(=O)C1CC1)n2Cc1cc(S(=O)(=O)C(F)(F)F)ccc1Cl | 900 | 46 |  | 
Cc1ccc2c(c1)c(-c1ccc[nH]c1=O)c(C(=O)NS(=O)(=O)C1CC1)n2Cc1cc(C#N)ccc1F | 220 | 9 |  | 
Cc1ccc2c(c1)c(-c1ccc[nH]c1=O)c(C(=O)NS(=O)(=O)C1CC1)n2Cc1c(F)c(F)cc(C(N)=O)c1F | 3300 | 14 |  | 
Cc1ccc2c(c1)c(-c1ccc[nH]c1=O)c(C(=O)NS(=O)(=O)C1CC1)n2Cc1cc([N+](=O)[O-])ccc1Cl | 16 | 7 |  | 
Cc1ccc2c(c1)c(-c1ccc(C)[nH]c1=O)c(C(=O)O)n2Cc1cc([N+](=O)[O-])ccc1F | 30 | 13 |  | 
Cc1ccc2c(c1)c(-c1ccc[nH]c1=O)c(C(=O)NS(=O)(=O)C1CC1)n2Cc1cc([S+]([O-])C(F)(F)F)ccc1Cl (stereo not given) | 3400 | 14 |  | 
Cc1ccc2c(c1)c(-c1ccc[nH]c1=O)c(C(=O)NS(=O)(=O)C1CC1)n2Cc1cc(F)ccc1F |  | 6 |  | 
Cc1ccc2c(c1)c(-c1ccc(C)[nH]c1=O)c(C(=O)NS(=O)(=O)C1CC1)n2Cc1cc([N+](=O)[O-])ccc1F | 9 | 12 |  | 

More lines, in order of falling IC50 [1], values ahead:

EC50 (Hepatitis C virus) [nM] | IC50 [1] [nM] | AUC [2] [µM·h] | Activity (Hepacivirus hominis) | SMILES
5 | 6 | 0.3 |  | O=C(NS(=O)(=O)C1CC1)c1c(-c2ccc[nH]c2=O)c2cc(Cl)ccc2n1Cc1cc([N+](=O)[O-])ccc1F
1 | 6 | 0.01 |  | Cc1ccc2c(c1)c(-c1ccc[nH]c1=O)c(C(=O)NS(=O)(=O)C1CC1)n2Cc1cc([N+](=O)[O-])ccc1F
1 | 6 | 0.19 | Active | Cc1ccc2c(c1)c(-c1ccc[nH]c1=O)c(C(=O)NS(C)(=O)=O)n2Cc1cc([N+](=O)[O-])ccc1F
580 | 6 |  |  | Cc1ccc2c(c1)c(-c1ccc[nH]c1=O)c(C(=O)NS(=O)(=O)C1CC1)n2Cc1cc(S(C)(=O)=O)ccc1F
50 | 5 |  |  | Cc1ccc2c(c1)c(-c1ccc[nH]c1=O)c(C(=O)NS(=O)(=O)C1CC1)n2Cc1ccccc1F
550 | 5 |  |  | Cc1ccc2c(c1)c(-c1ccc[nH]c1=O)c(C(=O)NS(=O)(=O)C1CC1)n2Cc1cc(S(N)(=O)=O)ccc1F
3 | 4 |  |  | Cc1ccc2c(c1)c(-c1ccc[nH]c1=O)c(C(=O)NS(=O)(=O)C(C)C)n2Cc1cc([N+](=O)[O-])ccc1F
380 | 4 |  |  | Cc1ccc2c(c1)c(-c1ccc[nH]c1=O)c(C(=O)NS(=O)(=O)C1CC1)n2Cc1cccc(C)c1F
3 | 3 |  |  | CCc1ccc2c(c1)c(-c1ccc[nH]c1=O)c(C(=O)NS(=O)(=O)C1CC1)n2Cc1cc(S(C)(=O)=O)c(C#N)cc1F
1 | 3 | 0.14 |  | Cc1ccc2c(c1)c(-c1ccc[nH]c1=O)c(C(=O)O)n2Cc1cc([N+](=O)[O-])ccc1F
